Test results reported in ChEMBL document CHEMBL4406804, “Discovery of a Potent Steroidal Glucocorticoid Receptor Antagonist with Enhanced Selectivity against the Progesterone and Androgen Receptors (OP-3633)” (J Med Chem, 2019).
The source made the active and inactive calls. The calls are words filed in the database; no cut-off is given here.

Experiments:
Assay type in all cases: cell-based
[1] = target: T1, Glucocorticoid receptor (Homo sapiens) (UniProt P04150); assay: Antagonist activity at human glucocorticoid receptor expressed in CHO-K1 cells harboring firefly luciferase gene assessed as inhibition of glucocorticoid receptor activity at 0.01 to 10000 nM after 20 hrs by One-Glo luciferase reporter gene assay relative to mifepristone; design: scale not given: the % may be the effect or the level left
T1 sequence (whole entry): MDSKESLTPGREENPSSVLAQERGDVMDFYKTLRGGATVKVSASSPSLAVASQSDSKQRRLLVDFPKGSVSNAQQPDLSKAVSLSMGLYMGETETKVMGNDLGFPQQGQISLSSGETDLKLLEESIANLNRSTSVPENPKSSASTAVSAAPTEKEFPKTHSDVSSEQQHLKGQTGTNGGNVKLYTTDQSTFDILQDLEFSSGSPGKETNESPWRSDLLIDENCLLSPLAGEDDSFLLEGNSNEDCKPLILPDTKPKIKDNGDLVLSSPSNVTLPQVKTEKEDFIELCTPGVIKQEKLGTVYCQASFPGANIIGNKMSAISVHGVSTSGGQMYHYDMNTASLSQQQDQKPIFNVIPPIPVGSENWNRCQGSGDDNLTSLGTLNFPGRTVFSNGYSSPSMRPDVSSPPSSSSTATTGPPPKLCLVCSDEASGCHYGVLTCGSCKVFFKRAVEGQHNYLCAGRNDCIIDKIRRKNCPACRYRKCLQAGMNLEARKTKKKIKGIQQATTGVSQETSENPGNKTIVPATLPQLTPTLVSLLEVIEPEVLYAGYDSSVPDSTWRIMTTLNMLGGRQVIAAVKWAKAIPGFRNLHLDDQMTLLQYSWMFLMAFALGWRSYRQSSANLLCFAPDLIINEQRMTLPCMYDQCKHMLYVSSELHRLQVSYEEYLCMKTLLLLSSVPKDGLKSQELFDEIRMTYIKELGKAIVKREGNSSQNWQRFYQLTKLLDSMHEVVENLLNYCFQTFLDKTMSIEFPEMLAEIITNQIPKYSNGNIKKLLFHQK
Method in brief: (§1)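 Cell-based luciferase reporter assays for GR, AR and PR, run in agonist and antagonist modes. Potency and Emax are averages of at least two determinations, reported with SD.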

Homo sapiens = species on record: Homo sapiens; assay: Selectivity ratio, ratio of IC50 for human androgen receptor in human LNCAP cells to IC50 for human glucocorticoid receptor expressed in CHO-K1 cells harboring firefly luciferase gene
Progesterone receptor = target: T2, Progesterone receptor (Homo sapiens, UniProt P06401); assay: Antagonist activity at human progesterone receptor expressed in CHO-K1 cells harboring firefly luciferase gene after 20 hrs by One-Glo luciferase reporter gene assay; method in brief: as §1
T2 sequence (P06401 whole entry): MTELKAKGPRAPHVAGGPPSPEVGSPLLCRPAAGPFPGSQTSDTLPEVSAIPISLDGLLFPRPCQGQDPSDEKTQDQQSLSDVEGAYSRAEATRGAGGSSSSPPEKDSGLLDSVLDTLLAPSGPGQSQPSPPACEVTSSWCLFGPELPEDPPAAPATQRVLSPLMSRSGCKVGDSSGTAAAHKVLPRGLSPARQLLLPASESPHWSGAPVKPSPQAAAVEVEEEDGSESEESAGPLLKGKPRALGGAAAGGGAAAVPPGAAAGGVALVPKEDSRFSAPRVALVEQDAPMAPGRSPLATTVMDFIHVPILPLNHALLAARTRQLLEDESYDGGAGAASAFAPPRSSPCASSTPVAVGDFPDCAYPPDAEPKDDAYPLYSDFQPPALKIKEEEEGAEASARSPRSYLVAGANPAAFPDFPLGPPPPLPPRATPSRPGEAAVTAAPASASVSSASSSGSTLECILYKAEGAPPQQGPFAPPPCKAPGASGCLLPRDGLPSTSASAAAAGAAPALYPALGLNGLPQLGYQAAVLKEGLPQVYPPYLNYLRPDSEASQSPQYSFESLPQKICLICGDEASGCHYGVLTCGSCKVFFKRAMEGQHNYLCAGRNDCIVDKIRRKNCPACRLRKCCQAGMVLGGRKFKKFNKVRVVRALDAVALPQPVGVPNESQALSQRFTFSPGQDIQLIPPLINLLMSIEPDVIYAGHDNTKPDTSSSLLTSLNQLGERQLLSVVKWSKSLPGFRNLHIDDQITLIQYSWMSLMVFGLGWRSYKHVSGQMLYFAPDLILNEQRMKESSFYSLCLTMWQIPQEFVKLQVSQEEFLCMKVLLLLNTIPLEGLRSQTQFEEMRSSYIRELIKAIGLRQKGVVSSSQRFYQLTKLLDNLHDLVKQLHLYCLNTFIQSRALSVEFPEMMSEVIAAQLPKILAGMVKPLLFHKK

Androgen receptor [2] = target: T3, Androgen receptor (Homo sapiens, UniProt P10275); assay: Antagonist activity at human androgen receptor in human LNCAP cells harboring firefly luciferase gene after 20 hrs by One-Glo luciferase reporter gene assay; method in brief: as §1
T3 sequence (P10275 whole entry): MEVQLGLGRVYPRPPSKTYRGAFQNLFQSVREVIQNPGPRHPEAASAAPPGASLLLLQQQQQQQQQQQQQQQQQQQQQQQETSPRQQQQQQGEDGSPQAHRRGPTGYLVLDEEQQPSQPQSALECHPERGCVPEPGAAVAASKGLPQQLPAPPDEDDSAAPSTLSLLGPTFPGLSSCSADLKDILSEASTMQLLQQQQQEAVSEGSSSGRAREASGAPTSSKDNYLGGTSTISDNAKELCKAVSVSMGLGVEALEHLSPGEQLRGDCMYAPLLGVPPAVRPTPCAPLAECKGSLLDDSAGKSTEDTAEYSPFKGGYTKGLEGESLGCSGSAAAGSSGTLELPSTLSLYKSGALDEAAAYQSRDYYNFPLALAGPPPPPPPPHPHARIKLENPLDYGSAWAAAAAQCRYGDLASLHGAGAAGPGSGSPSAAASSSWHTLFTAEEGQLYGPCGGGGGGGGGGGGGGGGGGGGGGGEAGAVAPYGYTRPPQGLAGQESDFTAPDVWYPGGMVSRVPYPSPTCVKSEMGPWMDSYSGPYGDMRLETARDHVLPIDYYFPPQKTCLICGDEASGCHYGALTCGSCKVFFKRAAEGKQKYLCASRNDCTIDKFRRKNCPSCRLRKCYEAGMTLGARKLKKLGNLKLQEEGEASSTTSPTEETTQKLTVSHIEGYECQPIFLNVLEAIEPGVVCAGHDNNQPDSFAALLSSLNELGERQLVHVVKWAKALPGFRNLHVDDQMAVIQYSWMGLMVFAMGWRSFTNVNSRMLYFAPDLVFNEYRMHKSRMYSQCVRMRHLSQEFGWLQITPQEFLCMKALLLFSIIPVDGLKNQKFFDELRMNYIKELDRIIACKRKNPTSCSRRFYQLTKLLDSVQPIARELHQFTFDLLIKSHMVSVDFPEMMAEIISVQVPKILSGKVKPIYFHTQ

[3] = target: T4, Progesterone receptor (Homo sapiens) (UniProt P06401); assay: Agonist activity at human progesterone receptor expressed in CHO-K1 cells harboring firefly luciferase gene after 20 hrs by One-Glo luciferase reporter gene assay; method in brief: as §1
T4 sequence (whole entry): T2 sequence (P06401 whole entry)

Glucocorticoid receptor = target: T5, Glucocorticoid receptor (Homo sapiens, UniProt P04150); assay: Antagonist activity at human glucocorticoid receptor expressed in CHO-K1 cells harboring firefly luciferase gene after 20 hrs by One-Glo luciferase reporter gene assay
T5 sequence (P04150 whole entry): T1 sequence (whole entry)

Androgen receptor [4] = target: T3, Androgen receptor; assay: Agonist activity at human androgen receptor in human LNCAP cells harboring firefly luciferase gene after 20 hrs by One-Glo luciferase reporter gene assay
Androgen receptor [5] = target: T3, Androgen receptor; assay: Agonist activity at human androgen receptor in human LNCAP cells harboring firefly luciferase gene after 20 hrs by One-Glo luciferase reporter gene assay relative to mifepristone; method in brief: as §1

Row | SMILES | Activity [1] | Ratio (Homo sapiens) | IC50 (Progesterone receptor) | IC50 (Androgen receptor [2]) | agonist activity [3] | IC50 (Glucocorticoid receptor) | EC50 (Androgen receptor [4]) | Emax at 20 h (Androgen receptor [5])
1 | CN(C)c1ccc([C@H]2C[C@@]3(C)[C@@H](CC[C@@]3(O)C#CC(C)(C)C)[C@@H]3CCC4=CC(=O)CC[C@@H]4[C@H]32)cc1 | 100% | 10 to 30 | 3.4 nM | 165 nM | inactive |  |  | 
2 | COCC#C[C@]1(O)CC[C@H]2[C@@H]3CCC4=CC(=O)CC[C@]4(C)[C@H]3[C@@H](c3ccc(N(C)C)cc3)C[C@@]21C |  |  | 4240 nM | > 5000 nM | inactive | 116 nM | > 2500 nM | 17.5%
3 | CN(C)c1ccc([C@H]2C[C@@]3(C)[C@@H](CC[C@@]3(O)C#CC(F)(F)F)[C@@H]3CCC4=CC(=O)CC[C@]4(C)[C@H]32)cc1 |  |  | 910 nM | 642 nM | inactive | 47.2 nM | > 2500 nM | 7.3%
4 | CCC#C[C@]1(O)CC[C@H]2[C@@H]3CCC4=CC(=O)CC[C@]4(C)[C@H]3[C@@H](c3ccc(N(C)C)cc3)C[C@@]21C |  |  | 1550 nM | 2960 nM | inactive | 73.7 nM | > 2500 nM | 13.2%
5 | CC#C[C@]1(O)CC[C@H]2[C@@H]3CCC4=CC(=O)CC[C@]4(C)[C@H]3[C@@H](c3ccc(-n4cccc4)cc3)C[C@@]21C |  |  | 523 nM | 354 nM | inactive | 52.2 nM | > 2500 nM | 16.5%
6 | CC#C[C@]1(O)CC[C@H]2[C@@H]3CCC4=CC(=O)CC[C@]4(C)[C@H]3[C@@H](c3ccc(N4CCCC4)cc3)C[C@@]21C |  |  | 4070 nM | 3150 nM | inactive | 57.9 nM | > 2500 nM | 10.6%
7 | CC#C[C@]1(O)CC[C@H]2[C@@H]3CCC4=CC(=O)CC[C@]4(C)[C@H]3[C@@H](c3ccc(OC)cc3)C[C@@]21C |  |  | 1690 nM | 561 nM | inactive | 58.3 nM | > 2500 nM | 14.1%
